≈ marks a conversion by molar mass, not a printed value.
What was measured:
[1] = system: Candida albicans; test: The compound was tested in vitro for antifungal activity against Candida albicans.; assay type: functional
Method in brief: (§1)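 Agar dilution on Kimmig's agar with 0.5% glycerol, using ATCC strains or clinical isolates. Drug stocks were 800 μg/mL in 50% ethanol, tested as 2-fold dilutions from 80 to 0.03 μg/mL. Inocula were 10⁵ cfu/mL. […] Geometric means took >80 as 160 and ≤0.03 as 0.03.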

[2] = In vitro antifungal activity against 6 filamentous fungi; assay type: functional; method in brief: as §1
[3] = system: Candida albicans; test: In vivo antifungal activity against murine candidosis model after peroral administration with 1 mg/kg at various time intervals. (percent protection for 100% mortality with fluconazole-treated group.); assay type: functional; settings: route oral
Method in brief: (§2)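 Groups of 10 male mice were infected iv with 0.2 mL of C. albicans at 2 to 8×10^7 cfu/mL. Drug was given orally as a suspension in 1% Tween + 0.2% carboxymethylcellulose at 1, 4 and 24 h post-infection; controls got vehicle only. Survival was scored on days 3, 5, 7 and 9. Read-out was % survival on the day all untreated controls died, or on the day all mice given fluconazole at the same dose died.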

[4] = system: Candida albicans; test: In vivo antifungal activity against murine candidosis model after peroral administration with 1 mg/kg at various time intervals. (percent protection for 100% mortality with untreated group); assay type: functional; settings: route oral; method in brief: as §2
[5] = system: Mus musculus; test: In vivo antifungal activity against murine candidosis model after peroral administration with 0.5 mg/Kg at various time intervals. (percent protection for 100% mortality with fluconazole-treated group.); assay type: functional; method in brief: as §2
[6] = In vitro for antifungal activity against 10 yeasts; assay type: functional; method in brief: as §1
[7] = Half-life in rats after iv administration; assay type: ADME, organism-based; settings: rat, in vivo
[8] = system: Candida albicans; test: In vivo antifungal activity against murine candidosis model after peroral administration with 0.5 mg/kg at various time intervals. (percent protection for 100% mortality with untreated group); assay type: functional; settings: route oral; method in brief: as §2
[9] = system: Mus musculus; test: The compound was tested in vivo for anti-candida activity in mice model 1 (dose :0.5 mg/kg,fluconazole-treated group); assay type: functional
[10] = system: Mus musculus; test: The compound was tested in vivo for anti-candida activity in mice model 1(dose: 0.5 mg/kg, untreated group).; assay type: functional
[11] = system: Mus musculus; test: The compound was tested in vivo for anti-candida activity in mice model 2(dose: 5 mg/kg, untreated group).; assay type: functional
[12] = system: Mus musculus; test: The compound was tested in vivo for anti-candida activity in mice model 2(dose :5 mg/kg,fluconazole-treated group); assay type: functional
[13] = system: Oryctolagus cuniculus; test: In vivo antifungal activity against systemic candidosis in rabbit lung at a dose of 12.5 mg/kg, qd, po.; assay type: functional
Method in brief: (§3)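 Groups of 10 male New Zealand rabbits were infected iv with C. albicans (1.2×10^7 cfu/kg). Drug was given orally as a suspension in 1% Tween 80 + 0.2% carboxymethylcellulose 4 h post-infection, then qd for 6 more days; controls got vehicle. On day 7, kidney or lung was homogenized in saline and plated on Sabouraud agar (37 °C, 7 days). Read-out was log cfu/g wet tissue.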

[14] = system: Oryctolagus cuniculus; test: In vivo antifungal activity against systemic candidosis in rabbit lung at a dose of 2.5 mg/kg, qd, po.; assay type: functional
Method in brief: (§4)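 Male New Zealand rabbits, 10 per group, were infected iv with C. albicans at 1.2×10^7 cfu/kg. Oral dosing in 1% Tween 80 + 0.2% CMC began 4 h post-infection and continued qd for 6 more days; controls received vehicle. On day 7, kidney and lung homogenates in saline (1 mL/g) were plated on Sabouraud agar (37 °C, 7 days); read-out was log cfu/g wet tissue.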

[15] = system: Oryctolagus cuniculus; test: In vivo antifungal activity against systemic candidosis in rabbit lung at a dose of 0.5 mg/kg, qd, po.; assay type: functional; method in brief: as §4
[16] = system: Oryctolagus cuniculus; test: In vivo antifungal activity against systemic candidosis in rabbit kidney at a dose of 0.5 mg/kg, qd, po.; assay type: functional; method in brief: as §4
[17] = system: Oryctolagus cuniculus; test: In vivo antifungal activity against systemic candidosis in rabbit kidney at a dose of 12.5 mg/kg, qd, po.; assay type: functional; method in brief: as §3
[18] = system: Oryctolagus cuniculus; test: In vivo antifungal activity against systemic candidosis in rabbit kidney at a dose of 2.5 mg/kg, qd, po.; assay type: functional; method in brief: as §4
[19] = system: Rattus norvegicus; test: In vivo activity against disseminated aspergillosis (liver) in immunocompromized rat model at a dose of 1 mg/kg, bid, po; assay type: functional
Method in brief: (§5)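 Male Sprague–Dawley rats, 10 per group, were immunosuppressed with dexamethasone 21-acetate 1 mg/kg/day po from 4 days before iv infection. Oral dosing in 1% Tween 80 + 0.2% CMC was given 1 and 8 h post-infection, then bid for 6 more days. Vehicle controls were dosed po bid. On day 7, liver homogenate was plated on Sabouraud agar (37 °C, 7 days) and log cfu/g recorded.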

[20] = system: Rattus norvegicus; test: In vivo activity against disseminated aspergillosis (liver) in immunocompromized rat model at a dose of 25 mg/kg, bid, po; assay type: functional; method in brief: as §5
[21] = system: Rattus norvegicus; test: In vivo activity against disseminated aspergillosis (liver) in immunocompromized rat model at a dose of 5 mg/kg, bid, po; assay type: functional; method in brief: as §5
[22] = system: Rattus norvegicus; test: In vivo activity against disseminated aspergillosis (liver) in immunocompromized rat model at a dose of 50 mg/kg, bid, po; assay type: functional; method in brief: as §5

SMILES: C[C@@H](n1cnc2cc(Br)ccc2c1=O)[C@](O)(Cn1cncn1)c1ccc(F)cc1F
- MIC [1]: < 0.03 µg/mL
- MIC ([2]; read-out: MIC): 0.8 µg/mL (≈ 1.68 µM)
- Protection [3]: 0%
- Protection [4]: 30%
- Protection [5]: 0%
- MIC ([6]; read-out: MIC): 0.4 µg/mL (≈ 0.84 µM)

SMILES: C[C@@H](n1cnc2cc(Cl)ccc2c1=O)[C@](O)(Cn1cncn1)c1ccc(F)cc1F (stereo in doubt; 20) [ALBACONAZOLE]
- half-life [7]: 2.9 h
- MIC [1]: < 0.03 µg/mL
- MIC [2]: 0.7 µg/mL (≈ 1.62 µM)
- Protection [3]: 0%
- Protection [4]: 0%
- Protection [8]: 0%
- Protection [9]: 0%
- Protection [10]: 0%
- Protection [11]: 90%
- Protection [12]: 0%
- Log cfu/g [13]: 0
- Log cfu/g [14]: 0.12
- Log cfu/g [15]: 0.39
- Log cfu/g [16]: 0.68
- Log cfu/g [17]: 0.35
- Log cfu/g [18]: 0.3
- Log cfu/g [19]: 1.59
- Log cfu/g [20]: 0.48
- Log cfu/g [21]: 1.22
- Log cfu/g [22]: 0
- MIC [6]: 0.3 µg/mL (≈ 0.695 µM)

Reference: ChEMBL document CHEMBL1131232, “New azole antifungals. 3. Synthesis and antifungal activity of 3-substituted-4(3H)-quinazolinones” (J Med Chem, 1998)
